ChEMBL document CHEMBL1133536, “Cation substitution in cationic phosphonolipids: a new concept to improve transfection activity and decrease cellular toxicity” (J Med Chem, 2000)
Values joined by “and” are separate entries in the source; they are usually repeats but may differ in a detail not shown here. Identical values can stand only once.

Key:
[1] = In vivo toxic effect of alanine aminotransferase (ALAT) was determined 24 hr after mice were injected with 50 microg of pTG11033 plasmid complexed with compound into serum with DOPE; assay type: ADME, organism-based; settings: mouse
Procedure, shortened: (§1)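 Female Swiss mice, 6 weeks old, given one 200 µL tail-vein injection of cationic phosphonolipid/pTG11033 lipoplexes (lipid:DNA charge ratio 4, 50 µg DNA per animal). Lipoplexes were held 30 min at room temperature beforehand. Serum was taken from coagulated blood 24 h later and transaminases measured on an automated analyser. Results are mean (SEM) of 6 animals. TI = transfected/control mouse transaminase level.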

[2] = (§2) In vivo toxic effect of alanine aminotransferase (ALAT) was determined 24 hr after mice were injected with 50 microg of pTG11033 plasmid complexed with compound into serum with cholesterol; assay type: ADME, organism-based; set-up: unit not given beside the values; settings: mouse; procedure, shortened: as §1
[3] = In vivo toxic effect of alanine aminotransferase (ALAT) was determined 24 hr after mice were injected with 50 microg of pTG11033 plasmid complexed with compound into serum without co-lipid; assay type: ADME, organism-based; settings: mouse; procedure, shortened: as §1
[4] = target: T1, Aspartate aminotransferase, mitochondrial (Mus musculus) (UniProt P05202); experiment: In vivo toxic effect as serum aspartate aminotransferase (ASAT) 24 hr after 50 ug pTG11033 plasmid injection without co-lipid into mice; assay type: functional, organism-based; procedure, shortened: as §1
T1 sequence (whole entry): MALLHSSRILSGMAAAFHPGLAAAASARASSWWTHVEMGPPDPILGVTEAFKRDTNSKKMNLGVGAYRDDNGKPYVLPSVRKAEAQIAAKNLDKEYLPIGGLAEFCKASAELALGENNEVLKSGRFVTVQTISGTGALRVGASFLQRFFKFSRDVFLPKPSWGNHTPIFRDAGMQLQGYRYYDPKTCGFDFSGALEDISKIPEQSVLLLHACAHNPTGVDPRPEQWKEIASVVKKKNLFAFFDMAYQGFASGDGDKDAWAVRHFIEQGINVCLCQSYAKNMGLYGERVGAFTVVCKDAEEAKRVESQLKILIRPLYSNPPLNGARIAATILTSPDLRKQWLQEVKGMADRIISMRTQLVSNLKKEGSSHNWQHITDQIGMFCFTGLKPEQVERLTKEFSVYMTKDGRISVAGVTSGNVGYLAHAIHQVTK

[5] = target: T1, Aspartate aminotransferase, mitochondrial (Mus musculus); experiment: In vivo toxic effect as serum aspartate aminotransferase (ASAT) 24 hr after DOPE complexed 50 ug pTG11033 plasmid injection into mice; assay type: functional, organism-based; procedure, shortened: as §1
[6] = target: T1, Aspartate aminotransferase, mitochondrial (Mus musculus); experiment: In vivo toxic effect as serum aspartate aminotransferase (ASAT) 24 hr after cholesterol complexed 50 ug pTG11033 plasmid injection into mice; assay type: functional, organism-based; procedure, shortened: as §1
[7] = as §2; assay type: ADME, organism-based; settings: mouse; procedure, shortened: as §1
[8] = target: T1, Aspartate aminotransferase, mitochondrial (Mus musculus); experiment: Toxicity index as ratio of serum ASAT levels in transfected and control mice; assay type: functional; procedure, shortened: as §1

SMILES: CCCCCCCC/C=C/CCCCCCCCOP(=O)(CC[As+](C)(C)C)OCCCCCCCC/C=C/CCCCCCCC.[I-]
- Toxicity [1]: 36
- Toxicity [2]: 172
- Toxicity [3]: 35
- Toxicity [4]: 225
- Toxicity [5]: 303
- Toxicity [6]: 600

SMILES: CCCCCCCC/C=C/CCCCCCCCOP(=O)(C[N+](C)(C)C)OCCCCCCCC/C=C/CCCCCCCC.[I-]
- Toxicity [1]: 30
- Toxicity [2]: 70
- Toxicity [3]: 250
- Toxicity [4]: 900
- Toxicity [5]: 125
- Toxicity [6]: 225

SMILES: CCCCCCCC/C=C/CCCCCCCCOP(=O)(CC[P+](C)(C)C)OCCCCCCCC/C=C/CCCCCCCC.[I-]
- Toxicity [1]: 65
- Toxicity [3]: 35
- Toxicity [7]: 184
- Toxicity [4]: 250
- Toxicity [5]: 646
- Toxicity [6]: 685

SMILES: CCCCCCCCCCCCCCOP(=O)(CC[P+](C)(C)C)OCCCCCCCCCCCCCC.[I-]
- Toxicity [1]: 39
- Toxicity [2]: 34
- Toxicity [3]: 55
- Toxicity [4]: 120
- Toxicity [5]: 145
- Toxicity [6]: 174
- TI [8]: 1.69 (2×) and 2.39 and 2.45

SMILES: CCCCCCCCCCCCCCOP(=O)(C[N+](C)(C)C)OCCCCCCCCCCCCCC.[I-]
- Toxicity [1]: 31
- Toxicity [2]: 24
- Toxicity [3]: 25
- Toxicity [4]: 80
- Toxicity [5]: 130
- Toxicity [6]: 75
- TI [8]: 1.12 [middle of 4 runs]

SMILES: CCCCCCCCCCCCCCOP(=O)(CC[As+](C)(C)C)OCCCCCCCCCCCCCC.[I-]
- Toxicity [1]: 34
- Toxicity [3]: 26
- Toxicity [7]: 41
- Toxicity [4]: 79
- Toxicity [5]: 155
- Toxicity [6]: 190
- TI [8]: 1.47 [middle of 4 runs]

SMILES: CCCCCCCC/C=C\CCCCCCCC(=O)OCC(C[N+](C)(C)C)OC(=O)CCCCCCC/C=C\CCCCCCCC.[Cl-] (stereo not given)
- Toxicity [1]: 74
- Toxicity [2]: 37
- Toxicity [3]: 70
- Toxicity [4]: 657
- Toxicity [5]: 275
- Toxicity [6]: 255
